From ChEMBL document CHEMBL1833896, “Acylglycinamides as inhibitors of glycine transporter type 1” (Bioorg Med Chem Lett, 2011)

system: not listed separately; experiment: Intrinsic clearance in human microsomes; format: ADME, Microsome; conditions: not given

Structure (SMILES)	CL [mL/min/g]
O=C(CN(CC1CC1)C(=O)c1ccc(-c2ccccn2)cc1)Nc1cc(F)cc(F)c1	< 0.5
O=C(CN(C(=O)c1ccc(-c2ccccn2)cc1)C1CCCC1)Nc1cc(F)cc(F)c1	1.9
CC(C)N(CC(=O)Nc1cc(F)cc(F)c1)C(=O)c1ccc(-c2ccccn2)cc1	< 0.5
O=C(CN(C(=O)c1ccc(-c2ccccn2)cc1)C1CCOCC1)Nc1cc(F)cc(F)c1	< 0.5
CCC(C)N(CC(=O)Nc1cc(F)cc(F)c1)C(=O)c1ccc(-c2ccccn2)cc1 (configuration not stated)	4.3
O=C(CN(CC1CCC1)C(=O)c1ccc(-c2ccccn2)cc1)Nc1cc(F)cc(F)c1	2
COCC(C)N(CC(=O)Nc1cc(F)cc(F)c1)C(=O)c1ccc(-c2ccccn2)cc1 (configuration not stated)	5.8
COCCN(CC(=O)Nc1cc(F)cc(F)c1)C(=O)c1ccc(-c2ccccn2)cc1	1.5
CCC(COC)N(CC(=O)Nc1cc(F)cc(F)c1)C(=O)c1ccc(-c2ccccn2)cc1 (configuration not stated)	9.6
O=C(CN(C(=O)c1ccc(-c2ccccn2)cc1)C1CCOC1)Nc1cc(F)cc(F)c1 (configuration not stated)	3.9
O=C(CN(C(=O)c1ccc(-n2ccnc2)cc1)C1CCCCC1)Nc1cc(F)cc(F)c1	6.1
O=C(CN(C(=O)c1ccc(-c2ccccn2)cc1)C1CCCCC1)Nc1cc(F)cc(F)c1	5.2
CC(C)CN(CC(=O)Nc1cc(F)cc(F)c1)C(=O)c1ccc(-c2ccccn2)cc1	1.3
O=C(CN(C(=O)c1ccc(-c2ccccn2)cc1)C1CCCOC1)Nc1cc(F)cc(F)c1 (racemic)	2.9

system: not listed separately; experiment: Ratio of drug level in brain to blood in rat; format: ADME, tissue-based; conditions: read-out: BBR

Structure (SMILES)	Kp
O=C(CN(C(=O)c1ccc(-c2ccccn2)cc1)C1CCOCC1)Nc1cc(F)cc(F)c1	0.2
O=C(CN(C(=O)c1ccc(-c2ccccn2)cc1)C1CCCOC1)Nc1cc(F)cc(F)c1 (racemic)	0.2

system: not listed separately; experiment: Lipophilicity, log D of the compound; format: physicochemical; conditions: chromatographic hydrophobicity index (CHI) method
In short: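 Lipophilicity was measured by a chromatographic method.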

Structure (SMILES)	logD
O=C(CN(CC1CC1)C(=O)c1ccc(-c2ccccn2)cc1)Nc1cc(F)cc(F)c1	3.1
O=C(CN(C(=O)c1ccc(-c2ccccn2)cc1)C1CCCC1)Nc1cc(F)cc(F)c1	3.4
CC(C)N(CC(=O)Nc1cc(F)cc(F)c1)C(=O)c1ccc(-c2ccccn2)cc1	3
O=C(CN(C(=O)c1ccc(-c2ccccn2)cc1)C1CCOCC1)Nc1cc(F)cc(F)c1	2.5
CCC(C)N(CC(=O)Nc1cc(F)cc(F)c1)C(=O)c1ccc(-c2ccccn2)cc1 (configuration not stated)	3.3
O=C(CN(CC1CCC1)C(=O)c1ccc(-c2ccccn2)cc1)Nc1cc(F)cc(F)c1	3.5
COCC(C)N(CC(=O)Nc1cc(F)cc(F)c1)C(=O)c1ccc(-c2ccccn2)cc1 (configuration not stated)	3
CCC(COC)N(CC(=O)Nc1cc(F)cc(F)c1)C(=O)c1ccc(-c2ccccn2)cc1 (configuration not stated)	3.3
O=C(CN(C(=O)c1ccc(-c2ccccn2)cc1)C1CCOC1)Nc1cc(F)cc(F)c1 (configuration not stated)	2.5
COc1ccc(C(=O)N(CC(=O)Nc2cc(F)cc(F)c2)C2CCCCC2)cc1	3.7
CN1CCC(C(=O)N(CC(=O)Nc2cc(F)cc(F)c2)C2CCCCC2)CC1	1.8
O=C(CN(C(=O)C1CCOCC1)C1CCCCC1)Nc1cc(F)cc(F)c1	3
O=C(CN(C(=O)c1cccnc1)C1CCCCC1)Nc1cc(F)cc(F)c1	2.7
Cn1ccc(C(=O)N(CC(=O)Nc2cc(F)cc(F)c2)C2CCCCC2)n1	3
CN(C)CCOc1ccc(C(=O)N(CC(=O)Nc2cc(F)cc(F)c2)C2CCCCC2)cc1	2.4
O=C(CN(C(=O)c1ccc(-n2ccnc2)cc1)C1CCCCC1)Nc1cc(F)cc(F)c1	2.7
O=C(CN(C(=O)c1ccc(N2CCCC2)nc1)C1CCCCC1)Nc1cc(F)cc(F)c1	3.6
O=C(CN(C(=O)c1ccc(N2CCCC2)cc1)C1CCCCC1)Nc1cc(F)cc(F)c1	4.5
O=C(CN(C(=O)c1ccc(-c2ccccn2)cc1)C1CCCCC1)Nc1cc(F)cc(F)c1	3.7
COc1ccc(C(=O)N(Cc2[nH]ncc2-c2ccccc2)C2CCCCC2)cc1	3.1
COc1ccc(C(=O)N(Cc2c(C)noc2-c2ccccc2)C2CCCCC2)cc1	4.1
COc1ccc(C(=O)N(Cc2csc(-c3ccccc3)n2)C2CCCCC2)cc1	4.6
COc1ccc(C(=O)N(Cc2c[nH]c(-c3ccccc3)n2)C2CCCCC2)cc1	2.9
COc1ccc(C(=O)N(Cc2cn(-c3ccccc3)nn2)C2CCCCC2)cc1	3.5
COc1ccc(C(=O)N(Cc2ccc(-c3ccc(Cl)cc3)o2)C2CCCCC2)cc1	5
COc1ccc(C(=O)N(Cc2cc(-c3ccccc3)on2)C2CCCCC2)cc1	4.2
CC(C)CN(CC(=O)Nc1cc(F)cc(F)c1)C(=O)c1ccc(-c2ccccn2)cc1	3.3
O=C(CN(C(=O)c1ccc(-c2ccccn2)cc1)C1CCCOC1)Nc1cc(F)cc(F)c1 (racemic)	2.7

system: not listed separately; experiment: Intrinsic clearance in rat microsomes; format: ADME, Microsome; conditions: not given

Structure (SMILES)	CL [mL/min/g]
O=C(CN(CC1CC1)C(=O)c1ccc(-c2ccccn2)cc1)Nc1cc(F)cc(F)c1	5
O=C(CN(C(=O)c1ccc(-c2ccccn2)cc1)C1CCCC1)Nc1cc(F)cc(F)c1	3.7
CC(C)N(CC(=O)Nc1cc(F)cc(F)c1)C(=O)c1ccc(-c2ccccn2)cc1	1.8
O=C(CN(C(=O)c1ccc(-c2ccccn2)cc1)C1CCOCC1)Nc1cc(F)cc(F)c1	0.6
CCC(C)N(CC(=O)Nc1cc(F)cc(F)c1)C(=O)c1ccc(-c2ccccn2)cc1 (configuration not stated)	3.8
O=C(CN(CC1CCC1)C(=O)c1ccc(-c2ccccn2)cc1)Nc1cc(F)cc(F)c1	4.8
COCC(C)N(CC(=O)Nc1cc(F)cc(F)c1)C(=O)c1ccc(-c2ccccn2)cc1 (configuration not stated)	4.2
COCCN(CC(=O)Nc1cc(F)cc(F)c1)C(=O)c1ccc(-c2ccccn2)cc1	3
CCC(COC)N(CC(=O)Nc1cc(F)cc(F)c1)C(=O)c1ccc(-c2ccccn2)cc1 (configuration not stated)	6.7
O=C(CN(C(=O)c1ccc(-c2ccccn2)cc1)C1CCOC1)Nc1cc(F)cc(F)c1 (configuration not stated)	3.2
O=C(CN(C(=O)c1ccc(-n2ccnc2)cc1)C1CCCCC1)Nc1cc(F)cc(F)c1	1.2
O=C(CN(C(=O)c1ccc(-c2ccccn2)cc1)C1CCCCC1)Nc1cc(F)cc(F)c1	15.4
CC(C)CN(CC(=O)Nc1cc(F)cc(F)c1)C(=O)c1ccc(-c2ccccn2)cc1	4.9
O=C(CN(C(=O)c1ccc(-c2ccccn2)cc1)C1CCCOC1)Nc1cc(F)cc(F)c1 (racemic)	2

species on record: Rattus norvegicus; experiment: Liver blood flow in rat; format: ADME, organism-based; conditions: not given

Structure (SMILES)	QH [%]
O=C(CN(C(=O)c1ccc(-c2ccccn2)cc1)C1CCOCC1)Nc1cc(F)cc(F)c1	75
O=C(CN(C(=O)c1ccc(-c2ccccn2)cc1)C1CCCOC1)Nc1cc(F)cc(F)c1 (racemic)	75

system: not listed separately; experiment: Oral bioavailability in rat; format: ADME, organism-based; conditions: in vivo

Structure (SMILES)	bioavailability [%]
O=C(CN(C(=O)c1ccc(-c2ccccn2)cc1)C1CCOCC1)Nc1cc(F)cc(F)c1	25
O=C(CN(C(=O)c1ccc(-c2ccccn2)cc1)C1CCCOC1)Nc1cc(F)cc(F)c1 (racemic)	15
